Experimental data as given in ChEMBL document CHEMBL2375307, “Synthesis and identification of β-aryloxyquinoline based diversely fluorine substituted N-aryl quinolone derivatives as a new class of antimicrobial, antituberculosis and antioxidant agents” (Eur J Med Chem, 2013).
In brackets after ≈: the same amount, converted by molar mass.

Legend:
[1] = tested on: Streptococcus pneumoniae; assay: Antibacterial activity against Streptococcus pneumoniae MTCC 1936 assessed as growth inhibition after overnight incubation by NCCLS broth microdilution method; type: functional
How it was run: (§1)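 Broth microdilution per NCCLS in Mueller Hinton broth, compounds diluted in DMSO. Primary screen at 500, 250 and 200 µg/mL; actives retested at 100, 62.5, 50, 25 and 12.5 µg/mL. Tubes incubated overnight at 37 °C. […] Non-growing tubes subcultured overnight at 37 °C to judge bacteriostatic versus bactericidal action.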

[2] = Antioxidant activity of the compound assessed as ascorbic acid equivalent of ferric tripyridyl triazine reducing activity at 200 ug/mL after 15 mins by FRAP assay; type: functional
How it was run: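 FRAP, modified Benzie and Strain method. Fe(III)-TPTZ reagent made with TPTZ in 40 mM HCl, FeCl3 solution and acetate buffer pH 3.6. 200 µL sample solution mixed with 3 mL reagent and held 15 min at 37 °C. Fe(II)-TPTZ read at 593 nm against an ascorbic acid standard, expressed as ascorbic acid equivalents (mmol/100 g compound).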

[3] = Toxicity in brine shrimps cysts assessed as mortality at 50 ug/mL after 24 hrs relative to control; type: organism-based; conditions: artemia, in vivo
[4] = tested on: Clostridium tetani; assay: Antibacterial activity against Clostridium tetani MTCC 449 assessed as growth inhibition after overnight incubation by NCCLS broth microdilution method; type: functional
[5] = tested on: Candida albicans; assay: Antifungal activity against Candida albicans MTCC 227 assessed as growth inhibition after overnight incubation by NCCLS broth microdilution method; type: functional; how it was run: as §1
[6] = Toxicity in brine shrimps cysts assessed as mortality at 10 ug/mL after 24 hrs relative to control; type: organism-based; conditions: artemia, in vivo
[7] = Toxicity in brine shrimps cysts assessed as mortality at 5 ug/ml after 24 hrs relative to control; type: organism-based; conditions: artemia, in vivo
[8] = tested on: Mycobacterium tuberculosis; assay: Antitubercular activity against Mycobacterium tuberculosis H37Rv assessed as growth inhibition after 12 to 28 days by Lowenstein-Jensen method; type: functional
How it was run: (§2)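 Modified Lowenstein-Jensen method. Compound at 250 in DMSO added to liquid L-J medium, then sterilized by inspissation and incubated 24 h at 37 °C. Streaked with H37Rv harvested in 0.85% saline (5 × 10⁴ bacilli/tube) and incubated at 37 °C. Colonies read at 12, 22 and 28 days versus drug-free control; no colonies or <20 colonies scored as inhibition.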

[9] = tested on: Aspergillus fumigatus; assay: Antifungal activity against Aspergillus fumigatus MTCC 3008 assessed as growth inhibition after overnight incubation by NCCLS broth microdilution method; type: functional; how it was run: as §1
[10] = tested on: Mycobacterium tuberculosis; assay: Antitubercular activity against Mycobacterium tuberculosis H37Rv assessed as growth inhibition at 250 ug/mL after 12 to 28 days by Lowenstein-Jensen method relative to control; type: functional; conditions: read-out: GI; how it was run: as §2
[11] = tested on: Salmonella typhi; assay: Antibacterial activity against Salmonella typhi MTCC 98 assessed as growth inhibition after overnight incubation by NCCLS broth microdilution method; type: functional, Salmonella enterica subsp. enterica serovar Typhi; conditions: Salmonella enterica
[12] = Toxicity in brine shrimps cysts assessed as mortality at 40 ug/mL after 24 hrs relative to control; type: organism-based; conditions: artemia, in vivo
[13] = Toxicity in brine shrimps cysts assessed as mortality after 24 hrs relative to control; type: organism-based; conditions: artemia, in vivo
[14] = Toxicity in brine shrimps cysts assessed as mortality at 30 ug/mL after 24 hrs relative to control; type: organism-based; conditions: artemia, in vivo
[15] = Toxicity in brine shrimps cysts assessed as mortality at 20 ug/mL after 24 hrs relative to control; type: organism-based; conditions: artemia, in vivo
[16] = tested on: Bacillus subtilis; assay: Antibacterial activity against Bacillus subtilis MTCC 441 assessed as growth inhibition after overnight incubation by NCCLS broth microdilution method; type: functional; how it was run: as §1
[17] = tested on: Vibrio cholerae; assay: Antibacterial activity against Vibrio cholerae MTCC 3906 assessed as growth inhibition after overnight incubation by NCCLS broth microdilution method; type: functional
[18] = tested on: Escherichia coli; assay: Antibacterial activity against Escherichia coli MTCC 443 assessed as growth inhibition after overnight incubation by NCCLS broth microdilution method; type: functional; how it was run: as §1

Row | Compound | MIC [1] [µg/mL] | Activity [2] [equiv] | mortality at 24 h, 50 ug/mL [3] [%] | MIC [4] [µg/mL] | MIC [5] [µg/mL] | mortality at 24 h, 10 ug/mL [6] [%] | mortality at 24 h, 5 ug/ml [7] [%] | MIC [8] [µg/mL] | MIC [9] [µg/mL] | inhibition of growth at 250 µg/mL [10] [%] | MIC [11] [µg/mL] | mortality at 24 h, 40 ug/mL [12] [%] | LC50 at 24 h [13] [µg/mL] | mortality at 24 h, 30 ug/mL [14] [%] | mortality at 24 h, 20 ug/mL [15] [%] | MIC [16] [µg/mL] | MIC [17] [µg/mL] | MIC [18] [µg/mL]
1 | Cc1ccc2nc(Oc3ccc(C#N)cc3)c(C3C(C#N)=C(N)N(c4cc(F)ccc4F)C4=C3C(=O)CC(C)(C)C4)cc2c1 (centres undefined) | 100 (≈ 170 µM) | 13.9 | 80 | 100 (≈ 170 µM) | > 1000 | 10 | 0 | 62.5 (≈ 106 µM) | > 1000 | 99 | 200 (≈ 340 µM) | 70 | 27.5 (≈ 46.8 µM) | 50 | 20 | 200 (≈ 340 µM) | 25 (≈ 42.5 µM) | 62.5 (≈ 106 µM)
2 | N#CC1=C(N)N(c2ccc(F)c(F)c2)C2=C(C(=O)CCC2)C1c1cc2cc(Cl)ccc2nc1Oc1ccc(C#N)cc1 (centres undefined) | 200 (≈ 345 µM) | 2.97 | 90 | 200 (≈ 345 µM) | 1000 (≈ 1720 µM) | 40 | 20 | 100 (≈ 172 µM) | > 1000 | 95 | 250 (≈ 431 µM) | 80 | 14.1 (≈ 24.3 µM) | 70 | 60 | 125 (≈ 216 µM) | 100 (≈ 172 µM) | 200 (≈ 345 µM)
3 | NNC(=O)c1ccncc1 [ISONIAZID] | – | – | – | – | – | – | – | 0.2 (≈ 1.46 µM) | – | 99 | – | – | – | – | – | – | – | –
4 | CO[C@H]1/C=C/O[C@@]2(C)Oc3c(C)c(O)c4c(O)c(c(/C=N/N5CCN(C)CC5)c(O)c4c3C2=O)NC(=O)/C(C)=C\C=C\[C@H](C)[C@H](O)[C@@H](C)[C@@H](O)[C@@H](C)[C@H](OC(C)=O)[C@@H]1C [RIFAMPIN] | – | – | – | – | – | – | – | 40 (≈ 48.6 µM) | – | 98 | – | – | – | – | – | – | – | –
5 | N#CC1=C(N)N(c2cccc(C(F)(F)F)c2)C2=C(C(=O)CCC2)C1c1cc2cc(Cl)ccc2nc1Oc1ccc(C#N)cc1 (centres undefined) | 62.5 (≈ 102 µM) | 5.15 | 70 | 200 (≈ 327 µM) | 1000 (≈ 1630 µM) | 10 | 0 | 25 (≈ 40.8 µM) | 1000 (≈ 1630 µM) | 99 | 200 (≈ 327 µM) | 50 | 37.8 (≈ 61.7 µM) | 40 | 20 | 200 (≈ 327 µM) | 62.5 (≈ 102 µM) | 250 (≈ 408 µM)
6 | Cc1ccc2nc(Oc3ccc(C#N)cc3)c(C3C(C#N)=C(N)N(c4cccc(C(F)(F)F)c4)C4=C3C(=O)CC(C)(C)C4)cc2c1 (centres undefined) | 125 (≈ 202 µM) | 339 | 90 | 250 (≈ 403 µM) | > 1000 | 30 | 10 | 125 (≈ 202 µM) | 1000 (≈ 1610 µM) | 93 | 100 (≈ 161 µM) | 80 | 17.1 (≈ 27.7 µM) | 70 | 50 | 100 (≈ 161 µM) | 125 (≈ 202 µM) | 100 (≈ 161 µM)
7 | CC1(C)CC(=O)C2=C(C1)N(c1cccc(C(F)(F)F)c1)C(N)=C(C#N)C2c1cc2cc(Cl)ccc2nc1Oc1ccc(C#N)cc1 (centres undefined) | 125 (≈ 195 µM) | 7.13 | 80 | 250 (≈ 391 µM) | > 1000 | 20 | 10 | 62.5 (≈ 97.6 µM) | 1000 (≈ 1560 µM) | 98 | 125 (≈ 195 µM) | 70 | 23.3 (≈ 36.5 µM) | 50 | 40 | 250 (≈ 391 µM) | 100 (≈ 156 µM) | 125 (≈ 195 µM)
8 | N#CC1=C(N)N(c2cc(F)ccc2F)C2=C(C(=O)CCC2)C1c1cc2cc(Cl)ccc2nc1Oc1ccc(C#N)cc1 (centres undefined) | 100 (≈ 172 µM) | 100 | – | 100 (≈ 172 µM) | 250 (≈ 431 µM) | – | – | – | 1000 (≈ 1720 µM) | 84 | 62.5 (≈ 108 µM) | – | – | – | – | 200 (≈ 345 µM) | 100 (≈ 172 µM) | 100 (≈ 172 µM)
9 | CC1(C)CC(=O)C2=C(C1)N(c1cccc(C(F)(F)F)c1)C(N)=C(C#N)C2c1cc2ccccc2nc1Oc1ccc(C#N)cc1 (centres undefined) | 200 (≈ 330 µM) | 20.2 | – | 200 (≈ 330 µM) | 1000 (≈ 1650 µM) | – | – | – | 1000 (≈ 1650 µM) | 45 | 200 (≈ 330 µM) | – | – | – | – | 250 (≈ 413 µM) | 200 (≈ 330 µM) | 250 (≈ 413 µM)
10 | N#CC1=C(N)N(c2cccc(C(F)(F)F)c2)C2=C(C(=O)CCC2)C1c1cc2ccccc2nc1Oc1ccc(C#N)cc1 (centres undefined) | 125 (≈ 216 µM) | 270 | – | 250 (≈ 433 µM) | 1000 (≈ 1730 µM) | – | – | – | 1000 (≈ 1730 µM) | 52 | 250 (≈ 433 µM) | – | – | – | – | 100 (≈ 173 µM) | 250 (≈ 433 µM) | 200 (≈ 346 µM)
